Source: PubChem BioAssay
EWS-Fli block = EWS/Fli-driven NR0B1 reporter inhibitors, primary screen, A673 cells, NR0B1 luciferase, luminescence, MLPCN library. inhibition, % at 12.6 µM. AID 651661, 2012. viability-normalised. 0.67% of 350,000 active;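 active = mean inhibition of at least 50% after viability correction, with every replicate also passing that limit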;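 also: firefly luciferase signal divided by Alamar Blue viability fluorescence both relative to DMSO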
Env fusion inh = inhibitors of HIV-1 Env-driven cell-cell fusion, primary screen, HeLa-JRFL effector, CEM21 target cells, luciferase; AID 651610, 2012; inhibition, % at 12.3 µM; 1.1% of 360,000 active;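 active = mean replicate inhibition score of at least 50 and every replicate individually at or above 50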;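 also: 0% = plate neutral controls and 100% = maraviroc near 300 nM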
FN deposition inh = inhibitors of fibronectin matrix deposition, primary screen, AH1F cells, Alexa488-fibronectin fluorescence, plate reader; AH1F fibroblasts, overnight; inhibition, % at 12.6 µM; 0.086% of 350,000 active; AID 743247, 2014;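 active = mean inhibition across replicates of 30% or more, regardless of how many single replicates reach that level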;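 also: positive control wells lacked labelled fibronectin entirely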
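Material: AH1F fibroblasts assembling fluorescent fibronectin matrix; amount: 10000 AH1F cells/well; medium: DMEM, 2% serum; reagent: Alexa488-fibronectin, 24 nM final in well; dosing: single compound dose, delivered by pin transfer; incubation: 1 h adhesion, overnight exposure; detection: fluorescence after three HBSS washes, excitation 485 nm, emission 525 nm; measure: fibronectin deposition inhibition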
PGC1a acetyl inh = inhibitors of PGC1a acetylation signal, primary screen, cell-based, U2OS, AlphaScreen, inhibitor mode; inhibition, % at 15.6 µM; 0.17% of 350,000 active; AlphaScreen anti-acetyl-lysine; with virally co-expressed GCN5 acetyltransferase;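 active = every replicate shows inhibition of at least 40%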;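 also: 0% = neutral control wells and 100% = positive control wells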
FGF22 binding = binders of human FGF22 protein, primary screen, FGF22 synaptogenesis inhibitor project, biophysical, thermal shift, single point; 1.5% of 340,000 active; recombinant FGF22 thermal shift, SYPRO orange fluorescence; percent of sucrose octasulfate shift, DMSO zero; activity (Tm shift, normalised), % at 9.99 µM; Fibroblast growth factor 22 (Homo sapiens), Q9HCT0;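 active = mean Tm shift, scaled 0 neutral to 100 positive control, at about 1.3% or above, every replicate too, limit read from the data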
Target sequence (Q9HCT0 whole entry, looked up): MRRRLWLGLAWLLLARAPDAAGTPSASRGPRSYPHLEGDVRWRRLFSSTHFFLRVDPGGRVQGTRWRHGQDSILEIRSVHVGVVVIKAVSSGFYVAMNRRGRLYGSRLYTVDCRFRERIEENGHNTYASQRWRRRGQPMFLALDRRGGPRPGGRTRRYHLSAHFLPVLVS
PAX8 reporter = inhibitors of PAX8-driven TPO luciferase reporter, primary screen, RMG-I cells, single concentration. SteadyGlo, 24 h. inhibition, % at 12.6 µM. 1.2% of 360,000 active;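 active = mean replicate inhibition at least 60% with every replicate also reaching 60%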;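 also: luciferase light reporting Pax8 driven TPO promoter activity; plate controls were median of neutral control wells for no effect and mitoxantrone controls for full effect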
* marks the source's active call; other numbers are inactive results; [ ] = another dose, or the depositor's remark. Shown are actives, neighbours in structure and some others; about 3.1% of the full set was active somewhere.

What do the screens show for `COc1ccc(C(=O)CCN2CCc3cc(OC)c(OC)cc3C2)cc1`?
EWS-Fli block: -6.2; Env fusion inh: 10.6; FN deposition inh: -1.5; PGC1a acetyl inh: -1.3; FGF22 binding: 0.0; PAX8 reporter: 71.0*

Results for COC(=O)c1ccc(COC(=O)c2ccc(CO)cc2)o1 ?
EWS-Fli block: -8.9; Env fusion inh: 6.2; FN deposition inh: 5.0; PGC1a acetyl inh: 18.3; FGF22 binding: 44.0*; PAX8 reporter: -24.0

What do the screens show for `COc1ccccc1/C=C/C(=O)OCCCN(C)C`?
EWS-Fli block: 4.0; Env fusion inh: 27.8; FN deposition inh: -4.0; FGF22 binding: 43.6*; PAX8 reporter: -11.2

Results for CN(C[C@@H]1N[C@H](CO)[C@@H]1c1ccc(-c2cccc(F)c2)cc1)C(=O)C1CCC1 ?
EWS-Fli block: 9.9; FN deposition inh: -2.9; PGC1a acetyl inh: 1.8; FGF22 binding: 0.0; PAX8 reporter: 11.5

How did O=C(C[C@@H]1CC[C@@H]2[C@H](COC[C@@H](O)CN2Cc2ccc(C(F)(F)F)cc2)O1)NCCc1ccccc1 do in these assays?
FN deposition inh: -13.5; PGC1a acetyl inh: -13.4; FGF22 binding: -0.1

How did COc1ccccc1NC(=O)c1nc(S(=O)(=O)Cc2ccccc2)ncc1Cl do in these assays?
EWS-Fli block: 59.4*; Env fusion inh: -3.9; FN deposition inh: 42.1*; PGC1a acetyl inh: -22.7; FGF22 binding: -0.2; PAX8 reporter: 130.2*

What do the screens show for `C[C@@H]1CCCCO[C@H](CN(C)CC2CC2)[C@H](C)CN([C@@H](C)CO)C(=O)c2cc(NS(=O)(=O)c3cn(C)cn3)ccc2O1`?
Env fusion inh: 20.0[16.7 µM]; PGC1a acetyl inh: -11.9; FGF22 binding: -0.2; PAX8 reporter: -14.8

How did O=[N+]([O-])c1ccc2c(c1)CO[C@@]21O[C@H](CCO)C[C@H](O)[C@H]1O do in these assays?
EWS-Fli block: 1.2; Env fusion inh: 60.1*; FN deposition inh: -4.8; PGC1a acetyl inh: -8.1; FGF22 binding: 0.3; PAX8 reporter: -24.7

Results for COc1ccc([C@H]2CC(=O)C=C(c3cc(C)ccc3F)C2)cc1 ?
EWS-Fli block: 2.3; Env fusion inh: -24.1; FN deposition inh: 2.2; FGF22 binding: -0.1; PAX8 reporter: 8.4

How did O=C(Nc1cc(F)ccc1F)N1C[C@@H]2[C@H](c3ccccc31)[C@@H](CO)N2Cc1cccnc1 do in these assays?
EWS-Fli block: -4.9; PGC1a acetyl inh: -0.6; FGF22 binding: -0.7; PAX8 reporter: -5.1

Results for Cc1ccc(S(=O)(=O)N2CCCCC2)cc1NC(=O)Cc1c[nH]c2ccccc12 ?
EWS-Fli block: 19.0; FN deposition inh: -4.5; FGF22 binding: -0.2; PAX8 reporter: 152.8*

Results for CCc1cnc(N2[C@@H](C#N)[C@@H](c3ccc(C#CC(C)C)cc3)[C@@H]2CO)s1 ?
EWS-Fli block: -8.3; FN deposition inh: 5.0; PGC1a acetyl inh: -6.6; FGF22 binding: 0.1; PAX8 reporter: 113.2*

Results for C[C@H](CO)N1C[C@H](C)[C@H](CN(C)C(=O)CC2CC2)Oc2ncc(-c3ccc(C#N)cc3)cc2C1=O ?
EWS-Fli block: -4.4; Env fusion inh: 2.5[16.7 µM]; PGC1a acetyl inh: 16.5; FGF22 binding: 0.1

What do the screens show for `O=C(C[C@@H]1CC[C@H](NC(=O)c2ccccn2)[C@H](CO)O1)NCc1cc(F)cc(F)c1`?
EWS-Fli block: 3.4; Env fusion inh: -5.0[16.7 µM]; FN deposition inh: -2.5; PGC1a acetyl inh: -9.1; FGF22 binding: -0.3; PAX8 reporter: -2.3

Results for C[C@@H]1CN([C@@H](C)CO)S(=O)(=O)c2ccc(C#Cc3ccncc3)cc2O[C@H]1CN(C)C(=O)Nc1ccc2c(c1)OCO2 ?
EWS-Fli block: 71.4*; PGC1a acetyl inh: 2.3; FGF22 binding: 0.0; PAX8 reporter: 103.1*
